The results in this text go back to ChEMBL document CHEMBL1149652, “Synthesis and structure-activity relationship study of cytotoxic germanicane- and lupane-type 3beta-O-monodesmosidic saponins starting from betulin” (Bioorg Med Chem, 2007).

Test [1] deals with A549. Description: Cytotoxicity against human A549 cells assessed as cell viability after 48 hrs. The class given is functional, cell-based. The conditions noted are these: A549, 48 h. Put shortly:
(§1)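 Cells from ATCC grown in MEM with Earle's salts, L-glutamine, 10% FBS, vitamins, essential amino acids, sodium pyruvate, penicillin/streptomycin, 37 °C, 5% CO2. Exponentially growing cells seeded at 5 × 10^3 per well, adhered 16 h, then exposed 48 h to increasing concentrations from DMSO stocks (final DMSO 0.5% v/v). Resazurin fluorescence read (ex 530/em 590 nm), blank-subtracted, expressed as survival versus control wells. IC50 given as mean ± standard deviation, three experiments in triplicate.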

Test [2] has as its system DLD-1. Briefly: Cytotoxicity against human DLD1 cells assessed as cell viability after 48 hrs. The conditions noted are these: DLD-1, 48 h. The format is functional, cell-based. The essentials:
as §1

Test [3] can be described thus: Cytotoxicity against human WS1 cells assessed as cell viability after 48 hrs. The format is cell-based. The conditions noted are these: WS1, 48 h. Put shortly:
as §1

Where only a bound is given, the exact number is not on record here.

The term IC50 denotes the concentration that gives 50% inhibition. Consider `C=C(C)[C@@H]1CC[C@]2(CO)CC[C@]3(C)[C@H](CC[C@@H]4[C@@]5(C)CC[C@H](O[C@H]6O[C@H](CO)[C@@H](O)[C@H](O)[C@@H]6O)C(C)(C)[C@@H]5CC[C@]43C)[C@@H]12`, for which the IC50 in test [1] was determined as 7.3 µM; in test [2], 10.1 µM; in test [3], 5.1 µM.
Take `C=C(C)[C@@H]1CC[C@]2(C(=O)O)CC[C@]3(C)[C@H](CC[C@@H]4[C@@]5(C)CC[C@H](O[C@@H]6O[C@H](CO)[C@@H](O)[C@H](O)[C@H]6O)C(C)(C)[C@@H]5CC[C@]43C)[C@@H]12`: the IC50 in test [1] is above 75 µM.
For `C=C(C)[C@@H]1CC[C@]2(C(=O)O)CC[C@]3(C)[C@H](CC[C@@H]4[C@@]5(C)CC[C@H](O[C@H]6O[C@H](CO)[C@@H](O)[C@H](O)[C@@H]6O)C(C)(C)[C@@H]5CC[C@]43C)[C@@H]12`, the IC50 is 34 µM in test [1], 15 µM in test [2] and 13 µM in test [3].
Turning to `CC1(C)CC[C@]23CC[C@]4(C)[C@H](CC[C@@H]5[C@@]6(C)CC[C@H](O[C@H]7OC[C@H](O)[C@H](O)[C@H]7O)C(C)(C)[C@@H]6CC[C@]54C)[C@H]2[C@@H]1OC3`, the IC50 in test [1], in test [2] and in test [3] was above 75 µM in each case.
Turning to `CC1(C)CC[C@]23CC[C@]4(C)[C@H](CC[C@@H]5[C@@]6(C)CC[C@H](O[C@@H]7OC[C@@H](O)[C@H](O)[C@H]7O)C(C)(C)[C@@H]6CC[C@]54C)[C@H]2[C@@H]1OC3`, the IC50 in test [1], in test [2] and in test [3] was above 75 µM throughout.
With `CC1(C)CC[C@]23CC[C@]4(C)[C@H](CC[C@@H]5[C@@]6(C)CC[C@H](O[C@@H]7O[C@H](CO)[C@H](O)[C@H](O)[C@H]7O)C(C)(C)[C@@H]6CC[C@]54C)[C@H]2[C@@H]1OC3=O`, the IC50 in test [1], in test [2] and in test [3] was above 75 µM in each case.
Take `CC1(C)CC[C@]23CC[C@]4(C)[C@H](CC[C@@H]5[C@@]6(C)CC[C@H](O[C@@H]7OC[C@@H](O)[C@H](O)[C@H]7O)C(C)(C)[C@@H]6CC[C@]54C)[C@H]2[C@@H]1OC3=O`: the concentration for half-maximal inhibition (IC50) in test [1], in test [2] and in test [3] was above 75 µM each time.
As to `CC1(C)CC[C@]23CC[C@]4(C)[C@H](CC[C@@H]5[C@@]6(C)CC[C@H](O[C@@H]7O[C@H](CO)[C@H](O)[C@H](O)[C@H]7O)C(C)(C)[C@@H]6CC[C@]54C)[C@H]2[C@@H]1OC3`, the IC50 in test [1] amounted to 30 µM; in test [2], 40 µM; in test [3], 30 µM.
`CC1(C)CC[C@]23CC[C@]4(C)[C@H](CC[C@@H]5[C@@]6(C)CC[C@H](O[C@H]7O[C@H](CO)[C@@H](O)[C@H](O)[C@@H]7O)C(C)(C)[C@@H]6CC[C@]54C)[C@H]2[C@@H]1OC3=O`: the IC50 in test [1], in test [2] and in test [3] was above 75 µM in each case.
On to `C=C(C)[C@@H]1CC[C@]2(C(=O)O)CC[C@]3(C)[C@H](CC[C@@H]4[C@@]5(C)CC[C@H](OC(C)=O)C(C)(C)[C@@H]5CC[C@]43C)[C@@H]12`, for which the IC50 in test [1] worked out at 18 µM; in test [2], 20 µM; in test [3], 57 µM.
Take `C=C(C)[C@@H]1CC[C@]2(C(=O)O)CC[C@]3(C)[C@H](CC[C@@H]4[C@@]5(C)CC[C@H](O[C@@H]6O[C@H](CO)[C@H](O)[C@H](O)[C@H]6O)C(C)(C)[C@@H]5CC[C@]43C)[C@@H]12`: the IC50 in test [1], in test [2] and in test [3] was above 75 µM in each case.
Regarding `C=C(C)[C@@H]1CC[C@]2(C(=O)O)CC[C@]3(C)[C@H](CC[C@@H]4[C@@]5(C)CC[C@H](O[C@@H]6OC[C@@H](O)[C@H](O)[C@H]6O)C(C)(C)[C@@H]5CC[C@]43C)[C@@H]12`, the IC50 came to 15 µM in test [1], 18 µM in test [2] and 20 µM in test [3].
Turning to `CC1(C)CC[C@]23CC[C@]4(C)[C@H](CC[C@@H]5[C@@]6(C)CC[C@H](O[C@@H]7O[C@H](CO)[C@@H](O)[C@H](O)[C@H]7O)C(C)(C)[C@@H]6CC[C@]54C)[C@H]2[C@@H]1OC3=O`, the IC50 in test [1], in test [2] and in test [3] was above 75 µM throughout.
Consider `C[C@@H]1O[C@H](O[C@H]2CC[C@]3(C)[C@H]4CC[C@@H]5[C@H]6[C@@H]7OC(=O)[C@@]6(CCC7(C)C)CC[C@@]5(C)[C@]4(C)CC[C@H]3C2(C)C)[C@@H](O)[C@@H](O)[C@@H]1O`, for which the IC50 in test [1], in test [2] and in test [3] was above 75 µM throughout.
On to `C=C(C)[C@@H]1CC[C@]2(CO)CC[C@]3(C)[C@H](CC[C@@H]4[C@@]5(C)CC[C@H](O[C@@H]6O[C@H](CO)[C@@H](O)[C@H](O)[C@H]6O)C(C)(C)[C@@H]5CC[C@]43C)[C@@H]12`, for which the IC50 in test [1], in test [2] and in test [3] was above 75 µM each time.
On to `C=C(C)[C@@H]1CC[C@]2(CO)CC[C@]3(C)[C@H](CC[C@@H]4[C@@]5(C)CC[C@H](O[C@@H]6O[C@H](CO)[C@H](O)[C@H](O)[C@H]6O)C(C)(C)[C@@H]5CC[C@]43C)[C@@H]12`, for which the IC50 in test [1], in test [2] and in test [3] was above 75 µM each time.
`C=C(C)[C@@H]1CC[C@]2(CO)CC[C@]3(C)[C@H](CC[C@@H]4[C@@]5(C)CC[C@H](O[C@@H]6OC[C@@H](O)[C@H](O)[C@H]6O)C(C)(C)[C@@H]5CC[C@]43C)[C@@H]12`: the IC50 in test [1], in test [2] and in test [3] was above 75 µM in each case.
Turning to `CC1(C)CC[C@]23CC[C@]4(C)[C@H](CC[C@@H]5[C@@]6(C)CC[C@H](O[C@@H]7O[C@H](CO)[C@@H](O)[C@H](O)[C@H]7O)C(C)(C)[C@@H]6CC[C@]54C)[C@H]2[C@@H]1OC3`, the results for the IC50 in test [1], in test [2] and in test [3] were 31 µM, 40 µM and 40 µM, respectively.
Take `C[C@@H]1O[C@H](O[C@H]2CC[C@]3(C)[C@H]4CC[C@@H]5[C@H]6[C@@H]7OC[C@@]6(CCC7(C)C)CC[C@@]5(C)[C@]4(C)CC[C@H]3C2(C)C)[C@@H](O)[C@@H](O)[C@@H]1O`: the IC50 in test [1], in test [2] and in test [3] was above 75 µM throughout.
Consider `CC1(C)CC[C@]23CC[C@]4(C)[C@H](CC[C@@H]5[C@@]6(C)CC[C@H](O[C@H]7OC[C@H](O)[C@H](O)[C@H]7O)C(C)(C)[C@@H]6CC[C@]54C)[C@H]2[C@@H]1OC3=O`, for which the IC50 in test [1], in test [2] and in test [3] was above 75 µM throughout.
Regarding `CC1(C)CC[C@]23CC[C@]4(C)[C@H](CC[C@@H]5[C@@]6(C)CC[C@H](O[C@H]7O[C@H](CO)[C@@H](O)[C@H](O)[C@@H]7O)C(C)(C)[C@@H]6CC[C@]54C)[C@H]2[C@@H]1OC3`, the IC50 in test [1], in test [2] and in test [3] was above 75 µM in each case.
As for `CC1(C)CC[C@]23CC[C@]4(C)[C@H](CC[C@@H]5[C@@]6(C)CC[C@H](O)C(C)(C)[C@@H]6CC[C@]54C)[C@H]2[C@H]1OC3=O`, the concentration for half-maximal inhibition (IC50) in test [1], in test [2] and in test [3] was above 75 µM each time.
Consider `CC1(C)CC[C@]23CC[C@]4(C)[C@H](CC[C@@H]5[C@@]6(C)CC[C@H](O)C(C)(C)[C@@H]6CC[C@]54C)[C@H]2[C@H]1OC3` [ALLOBETULIN], for which the concentration for half-maximal inhibition (IC50) in test [1], in test [2] and in test [3] was above 75 µM in each case.
